Screens: PubChem BioAssay, Sanford-Burnham Center for Chemical Genomics
Only some compounds are listed: those with a hit (about 2.3% of all), similar ones and a draw of the others.
MT1-MMP act inh: blockers of MT1-MMP proenzyme processing, primary screen, HT1080 RFP-PRO-GFP cells, GFP/RFP fluorescence; GFP/RFP ratio fluorescence, overnight; percent of plate control window, DMSO zero; AID 651647, 2012; 0.061% of 360,000 active; Matrix metalloproteinase-14 (Homo sapiens), P50281; GFP/RFP ratio change, % at 20 µM;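 active = GFP/RFP ratio change of at least 30% with cell ATP level not reduced by more than half and red fluorescence within 50% of control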
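Assay system: HT1080 RFP-PRO-GFP cells. Benchmarks: DMSO vehicle wells and RFP-L50D-GFP reporter cell wells. Times: overnight cell settling, then overnight compound exposure, 37 °C, 5% CO2. Compound: 20 µM single dose, 1% DMSO. Read-out basis: GFP/RFP fluorescence ratio.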
DNMT1 inh: human DNMT1 methyltransferase inhibitors, primary screen, biochemical, molecular beacon, fluorescence, HinP1I cleavage, uHTS; DNA (cytosine-5)-methyltransferase 1 (Homo sapiens), P26358; inhibition (reported as % activation of signal), % at 10 µM; 0.83% of 360,000 active; AID 588458, 2011; in the data active = inhibition above about 50%
Target sequence (P26358 504-1616 limits assumed): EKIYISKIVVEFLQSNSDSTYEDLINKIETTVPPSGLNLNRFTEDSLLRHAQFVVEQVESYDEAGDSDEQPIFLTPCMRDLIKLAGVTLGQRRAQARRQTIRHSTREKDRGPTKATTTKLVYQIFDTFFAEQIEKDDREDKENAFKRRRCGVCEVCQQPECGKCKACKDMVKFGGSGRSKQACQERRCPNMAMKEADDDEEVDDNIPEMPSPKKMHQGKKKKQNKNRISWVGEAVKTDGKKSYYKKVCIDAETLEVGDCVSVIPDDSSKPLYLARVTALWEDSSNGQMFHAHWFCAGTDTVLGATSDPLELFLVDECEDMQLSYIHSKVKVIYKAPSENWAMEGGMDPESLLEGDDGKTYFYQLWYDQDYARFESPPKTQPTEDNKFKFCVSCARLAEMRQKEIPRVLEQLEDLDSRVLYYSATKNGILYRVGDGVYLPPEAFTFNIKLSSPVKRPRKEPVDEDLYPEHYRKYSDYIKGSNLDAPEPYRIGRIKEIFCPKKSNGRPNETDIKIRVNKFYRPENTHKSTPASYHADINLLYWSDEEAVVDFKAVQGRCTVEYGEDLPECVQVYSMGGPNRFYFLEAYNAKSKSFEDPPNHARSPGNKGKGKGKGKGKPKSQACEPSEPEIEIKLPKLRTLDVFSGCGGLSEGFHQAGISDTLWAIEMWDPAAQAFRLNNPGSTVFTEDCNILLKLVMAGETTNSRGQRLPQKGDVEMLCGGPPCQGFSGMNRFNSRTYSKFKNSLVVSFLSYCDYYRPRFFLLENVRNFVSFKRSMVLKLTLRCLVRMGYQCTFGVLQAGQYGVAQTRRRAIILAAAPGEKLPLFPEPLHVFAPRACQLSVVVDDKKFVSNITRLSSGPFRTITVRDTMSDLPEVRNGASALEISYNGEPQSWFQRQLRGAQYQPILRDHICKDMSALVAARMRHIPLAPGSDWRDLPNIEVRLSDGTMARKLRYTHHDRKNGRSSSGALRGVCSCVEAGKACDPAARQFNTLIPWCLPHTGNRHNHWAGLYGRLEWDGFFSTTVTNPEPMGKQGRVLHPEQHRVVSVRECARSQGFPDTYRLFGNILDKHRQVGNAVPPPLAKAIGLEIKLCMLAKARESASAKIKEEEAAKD
CSN inh: inhibitors of CSN-mediated cullin deneddylation, primary screen, biochemical, fluorescence polarization, uHTS | 0.38% of 360,000 active | inhibition, % at 12.5 µM | AID 651999, 2013 | Purified CSN, SCF-Nedd8-OG deneddylation | COP9 signalosome complex subunit 5 (Homo sapiens), Q92905;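 active = pattern-corrected inhibition above about 35%, with an unprinted fluorescence ratio check between 0.5 and 1.5, limit read from the data, passing the limit was not always enough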;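 also: 0% = enzyme with substrate and 100% = substrate without enzyme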
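Assay system: Purified human Csn5 enzyme expressed in HEK293T cells | Amount: Enzyme 0.24 nM | Measured by: Fluorescence polarization readout | Medium: Tris/NaCl/DTT buffer, pH 7.5 | Compound dosing: One concentration, 12.5 µM, 0.25% DMSO | Times: 90 min incubation of compound, enzyme and substrate at room temperature | Control set: no-enzyme wells high, enzyme-with-substrate wells low | Read-out: % inhibition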
SKN-1 inh: suppressors of acrylamide-induced Pgst-4::GFP reporter in worms, primary screen, SKN-1 inhibitor project, whole organism, uHTS, GFP/RFP fluorescence ratio, strain VP596 | C. elegans VP596 Pgst-4::GFP/RFP ratio, 24 h | inhibition, % at 21.8 µM | 0.49% of 360,000 active;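 active = interference check ratio from 0.5 to 1.5 plus GFP to RFP signal ratio inhibition reaching or exceeding a fixed threshold, cut at about 30% in these data, passing the limit was not always enough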
Rpn11 inh: Rpn11 (PSMD14) deubiquitinase inhibitors, primary screen, biochemical, fluorescence polarization, uHTS | 26S proteasome non-ATPase regulatory subunit 14 (Homo sapiens), O00487 | human 26S proteasome, Ub4-pepOG fluorescence polarization; 20S core pre-blocked with epoxomicin | inhibition, % at 20 µM | 0.59% of 360,000 active | AID 588493, 2011;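 active = inhibition at 20 µM, scaled to each plate's controls, above about 33%, limit read from the data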
SUMO1 PPI mod: modulators of SUMO1 protein-protein interactions, primary screen, biochemical, uHTS | Small ubiquitin-related modifier 1 (Homo sapiens), P63165 | SUMO1 binding to a labelled peptide, TR-FRET, 1 h | inhibition, % at 20 µM | 0.33% of 360,000 active; in the data active = inhibition above about 37%
Starred values were filed as active, the others as inactive; x = no result shown.

SMILES	MT1-MMP act inh	DNMT1 inh	CSN inh	SKN-1 inh	Rpn11 inh	SUMO1 PPI mod
COc1ccc(CN2C(=O)CS/C2=N/N=C/c2ccccc2)cc1	1.4	-3.3	-2.0	52.6*	0.8	-0.6
CCOC(=O)C1CCCN(C(=O)c2sc(-c3ccccc3)nc2C)CC1 (stereo unspecified)	-0.7	5.1	-4.6	6.7	-1.2	-4.4
O=C(O)c1ccc2c(c1)[C@@H]1C=CC[C@@H]1[C@H](c1ccccn1)N2	-4.0	111.3*	26.8	43.8*	-53.5	33.7
COc1cc2nc(C(C)(C)C)oc(=O)c2cc1OC	-4.2	5.4	0.3	9.7	-0.8	4.9
COc1cc(NC(=O)C2CCC(CNc3c(N4CCCCC4)c(=O)c3=O)CC2)cc(OC)c1 (stereo unspecified)	0.7	51.7*	0.3	10.8	1.3	6.6
Cc1ccc(-c2csc3nc(-c4ccncc4)[nH]c(=O)c23)cc1	-20.4	1.7	43.7*	-3.7	x	-7.1
COc1ccc(N=C(C)C2C(=O)c3ccccc3C2=O)cc1	-2.4	-6.9	-3.1	13.9	1.6	-37.0
Nc1ccn([C@@H]2O[C@H](CNCc3ccc(C#CCCO)cc3)[C@@H](O)[C@H]2O)c(=O)n1	1.4	2.7	45.0*	-1.7	-1.2	-1.1
c1ccc(C2(Cn3ccc4ccccc43)OCCO2)cc1	-5.7	6.9	-0.3	43.9*	0.3	-1.1
Cc1nc(SCC(=O)NCc2ccco2)c2c(C)c(C)sc2n1	5.1	0.0	-2.4	-13.6	0.0	-1.4
CCC(CO)Oc1cc(NC(=O)c2ccccc2C)c2ncn(C(C)C)c2c1 (stereo unspecified)	-2.2	-45.9	4.8	8.3	29.9	50.0*
CC1(C)Cc2c(c(N3CCOCC3)nc3sc(-c4ccc(C(=O)O)o4)c(N)c23)CO1	-6.8	-12.9	61.8*	-11.5	x	-12.6
C=C(C)C(=O)Nc1cccc(C2=NOC3(C2)C[C@@H](C(N)=O)N(C(=O)c2ccc(OC)cc2)C3)c1 (stereo partly specified)	2.6	95.8*	13.6	13.6	-6.2	106.8*
CCOc1ccc(OCC)c(NC(=O)c2ccc(CNc3c(N4CCCC4)c(=O)c3=O)cc2)c1	4.8	-4.8	2.1	-7.2	-4.9	0.1
COc1ccc2nc(NC(=O)c3ccc4ncsc4c3)sc2c1	4.1	-9.6	0.5	5.9	-2.5	42.7*
Cc1cccc(C(=O)NNC(=O)c2cc3cc4ccccc4nc3s2)c1	7.7	9.3	6.7	0.2	-2.0	-4.4
C[C@H](NC(=O)c1ncn2c1c(=O)[nH]c1ccccc12)c1ccccc1	5.8	7.4	4.7	10.9	-1.8	11.3
CCOc1ccc(S(=O)(=O)Nc2nc3ccccc3nc2-n2ccc(=NC(=O)c3cccs3)cc2)cc1	-13.0	4.8	45.7*	2.0	x	-12.1
Cc1ccc(S(=O)(=O)Nc2ccc(Nc3nccn4c(-c5ccc6ccccc6c5)cnc34)cc2)cc1	-2.6	-19.8	6.9	2.0	19.6	-1.0
CN1/C(=C\C(=O)COC(=O)CNC(=O)c2ccc3ccccc3c2)C(C)(C)c2ccccc21	12.1	-8.4	7.6	40.3*	26.8	-17.3
O=C(CCSc1ccc(Cl)cc1)c1ccco1	-7.0	1.7	-0.4	-8.2	-7.0	2.0
O=c1cc(-c2ccc(O)c(O)c2)oc2ccc3ccccc3c12	6.6	-1.8	0.3	20.8	4.5	11.2
CCCCCCCCN1C(=O)[C@H](CC(=O)NCc2ccc(OC)c(OC)c2)C[C@@]2(C(=O)OC)CCCCC=C12	-1.6	x	2.7	14.6	x	11.0
CC(=O)NC(CC(=O)OC(C)C(=O)Nc1ccc(Cl)cn1)c1ccccc1 (stereo unspecified)	-4.8	0.2	-0.7	8.5	0.0	5.2
O=C(COc1ccccc1)Nc1sc2c(c1C(=O)NCc1cccnc1)CCCC2	-6.5	29.7	40.9*	7.5	5.5	-4.4
SMILES	MT1-MMP act inh	DNMT1 inh	CSN inh	SKN-1 inh	Rpn11 inh	SUMO1 PPI mod
O=C(COC(=O)c1nc(Cl)ccc1Cl)Nc1ccc(Cl)cc1	2.9	-8.1	4.4	1.6	0.3	2.2
CNC(=O)C1Cc2c(-c3ccc4c(c3)OCO4)ccnc2O1 (stereo unspecified)	6.9	3.8	-1.7	2.8	0.2	-2.1
CC1(C)OC(=O)C2=C(C[C@@H](C3CCCCC3)O[C@@H]2c2ccc(F)cc2)O1	-2.2	x	-4.2	-10.4	x	-2.4
CC(=O)Nc1ccc2c(c1)Cc1c-2cc(Br)c(N)c1Br	4.1	-6.2	1.8	37.3*	-0.2	2.5
O=S1(=O)CC(N2CCC(c3ccccc3)CC2)CN1Cc1ccc(F)cc1 (stereo unspecified)	6.3	-5.7	0.9	12.9	2.4	-0.1
CC1CN(S(=O)(=O)c2cccc(C(=O)OCC(=O)Nc3ccc4c(c3)OCO4)c2)CC(C)O1 (stereo unspecified)	-7.4	-5.2	0.7	43.8*	-3.6	0.7
COc1ccc(OC)c(C(=O)C2COC(=O)C2)c1 (stereo unspecified)	13.9	-2.3	0.1	36.7*	-0.7	2.4
CNc1ccc(Br)cc(C(=O)/C=C/c2ccc(Cl)cc2Cl)c1=O	-15.8	67.0*	30.0	2.7	37.7	18.6
O=C(NCc1ccc(F)cc1)c1cc(C2CCCCN2C(=O)CCCc2ccccc2)on1 (stereo unspecified)	-1.0	-3.8	1.5	6.6	-2.2	0.0
NC(Cc1ccccc1)c1csc(NC(=O)c2cccc(OC(F)(F)F)c2)n1 (stereo unspecified)	4.5	-9.1	-1.1	0.9	2.4	-38.7
CC1(C(=O)NS(=O)(=O)c2ccc(Br)cc2)CCN1C(=O)c1cccc(F)c1 (stereo unspecified)	-0.6	5.3	-8.8	0.7	-6.9	-3.0
O=C(CSc1ccc(Cl)cc1)c1ccco1	-2.2	97.9*	28.3	-2.8	2.2	2.8
CN1/C(=C/c2cc[n+](C)c3ccccc23)C=Cc2ccccc21	64.3*	5.3	-1.6	27.6	-5.2	-3.2
NC(=O)c1c(NC(=O)Cn2nc(C(=O)O)c3ccccc3c2=O)sc2c1CCCC2	-4.7	4.8	-2.4	-3.1	14.4	9.7
CN(C)c1ccc(N=Nc2nccs2)cc1	34.9	-32.2	2.7	56.5*	14.9	-52.1
COc1ccc2oc(C(F)(F)C(F)F)cc(=O)c2c1	4.2	-1.9	2.5	36.4*	2.9	-4.4
O=C1CCC(=O)N1c1ccc(-c2nc3sc4c(c3c(=O)o2)CCC4)cc1	0.3	2.0	1.1	-8.4	0.9	-12.0
